The source made the active and inactive calls. No cut-off for these calls is given here.
What was measured:
[1] = system: MDA-MB-453; assay: Toxicity in human MDA-MB-453 cells at 8 uM by MTT assay; assay type: cell-based; details: mda-mb-453, 8 µM
[2] = molecular target: Insulin-like growth factor 1 receptor (Homo sapiens, UniProt P08069); assay: Inhibition of IGF1R using fluorescent substrate by IMAP assay
Procedure, shortened: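 Run in-house using IMAP: phosphorylated fluorescent peptide substrate binds preferentially to immobilized metal beads, which quantifies kinase activity. ATP at 3× the Km of each enzyme.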

[3] = system: HeLa; assay: Cell cycle arrest in human HeLa cells assessed as time delay in progression through mitosis at 2 uM treated 2 hr post double thymidine-synchrony release using propidium iodide staining by FACS analysis; assay type: functional
Procedure, shortened: (§1)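 Cells harvested at set times post-release, fixed in 70% ethanol, stained with 5 μg/ml propidium iodide plus 0.5 mg/ml RNase A, and analysed by flow cytometry. Cell-cycle phase fractions calculated by ModFit.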

[4] = system: HeLa; assay: Cell cycle arrest in human HeLa cells assessed as accumulation at G1 phase at 2 uM treated 4 hr and measured 10 hr post double thymidine-synchrony release using propidium iodide staining by FACS analysis (reference value: 68 %); assay type: functional
[5] = system: HeLa; assay: Cell cycle arrest in synchronized human HeLa cells assessed as inhibition of cytokinesis at 2 uM by time-lapse microscopy; assay type: functional
[6] = Cell cycle arrest in human SK-MEL-13 cells assessed as accumulation at G1 phase at 2 uM treated 1 hr and measured 12 hr post double hydroxyurea-synchrony release using propidium iodide staining by FACS analysis (reference value: 40 %); assay type: functional, cell-based
Procedure, shortened: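 SK-Mel-13 cells synchronized with 2 mM hydroxyurea, then treated with 2 μM CDK4 inhibitor or left untreated 1 h after release. Harvested at indicated times post-release, ethanol-fixed, propidium iodide/RNase stained, and DNA content read by FACS. Proportions of G1, S and G2/M cells derived with ModFit.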

[7] = system: HCT-116; assay: Cell cycle arrest in Rb-competent human HCT116 cells assessed as […] at IC90 after 24 hrs using BrdUrd staining by FACS analysis (Rvb =38 %); assay type: functional
[8] = system: HeLa; assay: Cell cycle arrest in Rb-deficient human HeLa cells assessed as accumulation at sub-diploid phase at 2 uM after 24 hrs by FACS analysis; assay type: functional
Procedure, shortened: (§2)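 Ethanol-fixed cells stained with propidium iodide/RNase A, DNA content read by FACS, phase and sub-diploid fractions calculated with ModFit.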

[9] = system: SW480; assay: Antiproliferative activity against human SW480 cells assessed as inhibition of S phase after 48 hrs by MTT assay; assay type: functional, cell-based; details: SW480, 48 h
Procedure, shortened: (§3)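 Cells grown in DMEM with 3 mM HEPES and 10% Serum Supreme at 37 °C, 5% CO2. Proliferation read by MTT assay 48 h after drug addition; IC50 given as mean of two separate determinations, each in duplicate.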

[10] = system: HeLa; assay: Decrease in survivin mRNA expression in human HeLa cells at 2 uM measured 8 to 14 hr post thymidine-synchrony release by RT-PCR analysis; assay type: functional, cell-based
Procedure, shortened: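 Survivin mRNA measured by real-time Taqman RT-PCR on TRIzol-extracted RNA from synchronized, treated HeLa samples, with β-actin as reference. Reaction used 600 nM each primer and 200 nM probe. Cycling: 50 °C for 2 min, 95 °C for 10 min, then 40 cycles of 95 °C for 15 s and 60 °C for 1 min. Values are the average of triplicate determinations.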

[11] = molecular target: Cyclin-dependent kinase 4 (Homo sapiens) (UniProt P11802); assay: Inhibition of CDK4-mediated Rb phosphorylation at ser 795 in human HCT116 cells at IC90 after 24 hrs by immunoblot analysis; assay type: cell-based; details: HCT-116
Procedure, shortened: (§4)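 Asynchronous HCT-116 cells (DMEM, 3 mM HEPES, 10% serum, 37 °C, 5% CO₂) were given increasing inhibitor doses for 4 or 24 h. Lysis in NETN with phosphatase and protease inhibitors, then SDS-PAGE, nitrocellulose transfer and immunoblot for phospho-Rb (Ser-795) with HRP secondary and chemiluminescence.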

[12] = system: HeLa; assay: Decrease in borealin protein expression in human HeLa cells at 2 uM measured 14 hr post thymidine-synchrony release by immunoblot analysis; assay type: functional, cell-based
Procedure, shortened: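 Synchronized HeLa cells given 2 μM CDK4 inhibitor in early S phase and harvested at set times post-release. Lysed in supplemented NETN buffer on ice for 20 min. Lysates run on SDS-PAGE and immunoblotted for survivin, borealin and other chromosomal passenger proteins, with ECL detection. Cyclin D3 served as loading control.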

[13] = system: HeLa; assay: Cell cycle arrest in Rb-deficient human HeLa cells assessed as accumulation at S phase at 2 uM after 24 hrs by FACS analysis; assay type: functional; procedure, shortened: as §2
[14] = molecular target: Cyclin-dependent kinase 4 (Homo sapiens) (UniProt P11802); assay: Inhibition of CDK4-mediated Rb phosphorylation at ser 795 in human HCT116 cells at IC50 after 24 hrs by immunoblot analysis; assay type: cell-based; details: HCT-116; procedure, shortened: as §4
[15] = system: HeLa; assay: Cell cycle arrest at G2 phase in human HeLa cells assessed as delay in entry into mitosis at 2 uM treated 1 hr after double thymidine-synchrony release by MPM-2-based FACS analysis (reference value: 8 hrs); assay type: functional
[16] = system: HeLa; assay: Cell cycle arrest at G2 phase in human HeLa cells at 2 uM treated 8 hr and measured 12 hr post-synchrony release using Propidium iodide staining by FACS analysis in presence of p38 MAPK inhibitor SB203580; assay type: functional, cell-based
[17] = molecular target: Cyclin-dependent kinase 1/cyclin B1 (Homo sapiens, UniProt P06493); assay: Inhibition of human CDK1-GST-tagged cyclin B using his-tagged Rb as substrate after 30 mins by scintillation counting method; assay type: protein-complex assay
[18] = system: HCT-116; assay: Antiproliferative activity against human HCT116 cells assessed as inhibition of S phase after 48 hrs by MTT assay; assay type: functional, cell-based; details: HCT-116, 48 h; procedure, shortened: as §3
[19] = system: HeLa; assay: Cell cycle arrest in human HeLa cells assessed as accumulation at S phase at 2 uM treated 6 hr and measured 10 hr post double thymidine-synchrony release using propidium iodide staining by FACS analysis (reference value: 1 %); assay type: functional; procedure, shortened: as §1
[20] = system: HeLa; assay: Cell cycle arrest in human HeLa cells assessed as accumulation at G1 phase at 2 uM treated 6 hr and measured 8 hr post double thymidine-synchrony release using propidium iodide staining by FACS analysis (reference value: 6 %); assay type: functional
[21] = system: HeLa; assay: Cell cycle arrest in human HeLa cells assessed as accumulation at G2/M phase at 2 uM treated 6 hr and measured 10 hr post double thymidine-synchrony release using propidium iodide staining by FACS analysis (reference value: 31 %); assay type: functional; procedure, shortened: as §1
[22] = system: HeLa; assay: Induction of abberent mitosis in human HeLa cells expressing GFP-H2B assessed as micronuclei formation during interphase at 2 uM treated 1 hr and measured 24 hr post thymidine-synchrony release by time-lapse microscopy (reference value: 10%); assay type: functional
[23] = system: HeLa; assay: Cell cycle arrest in synchronized human HeLa cells assessed as delay in mitotic entry at 2 uM by time-lapse microscopy (reference value: 8-9 hrs); assay type: functional
[24] = system: HCT-116; assay: Cell cycle arrest in Rb-competent human HCT116 cells assessed as […] at IC50 after 24 hrs using BrdUrd staining by FACS analysis (Rvb =38 %); assay type: functional
[25] = system: HeLa; assay: Cell cycle arrest in human HeLa cells assessed as time delay in progression through G2/M phase at 2 uM treated at 4 hr post double thymidine-synchrony release using propidium iodide staining by FACS analysis; assay type: functional; procedure, shortened: as §1
[26] = system: MDA-MB-435; assay: Toxicity in human MDA-MB-435 cells at 8 uM by MTT assay; assay type: cell-based; details: mda-mb-435, 8 µM

Cyclin-dependent kinase 4 (Homo sapiens), sequence (P11802 whole entry): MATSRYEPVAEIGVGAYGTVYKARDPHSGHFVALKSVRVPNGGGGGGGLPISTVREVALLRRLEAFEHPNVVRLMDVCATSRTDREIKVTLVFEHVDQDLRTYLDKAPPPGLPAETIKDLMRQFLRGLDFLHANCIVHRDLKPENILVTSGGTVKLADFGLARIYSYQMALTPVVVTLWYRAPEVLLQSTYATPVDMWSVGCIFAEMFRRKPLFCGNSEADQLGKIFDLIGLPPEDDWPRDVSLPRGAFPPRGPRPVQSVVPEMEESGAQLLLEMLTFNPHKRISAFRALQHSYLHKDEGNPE
Cyclin-dependent kinase 1/cyclin B1, sequence (P06493 whole entry): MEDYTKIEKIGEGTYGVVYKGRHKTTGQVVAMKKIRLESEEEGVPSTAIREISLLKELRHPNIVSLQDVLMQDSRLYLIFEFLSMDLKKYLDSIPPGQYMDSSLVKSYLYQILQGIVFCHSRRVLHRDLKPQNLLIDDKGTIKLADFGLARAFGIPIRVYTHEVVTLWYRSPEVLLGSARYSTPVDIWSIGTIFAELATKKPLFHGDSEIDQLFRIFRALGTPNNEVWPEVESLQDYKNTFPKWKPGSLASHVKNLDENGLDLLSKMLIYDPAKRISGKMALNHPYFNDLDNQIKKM
Cyclin-dependent kinase 1/cyclin B1, sequence (P14635 whole entry, further chain): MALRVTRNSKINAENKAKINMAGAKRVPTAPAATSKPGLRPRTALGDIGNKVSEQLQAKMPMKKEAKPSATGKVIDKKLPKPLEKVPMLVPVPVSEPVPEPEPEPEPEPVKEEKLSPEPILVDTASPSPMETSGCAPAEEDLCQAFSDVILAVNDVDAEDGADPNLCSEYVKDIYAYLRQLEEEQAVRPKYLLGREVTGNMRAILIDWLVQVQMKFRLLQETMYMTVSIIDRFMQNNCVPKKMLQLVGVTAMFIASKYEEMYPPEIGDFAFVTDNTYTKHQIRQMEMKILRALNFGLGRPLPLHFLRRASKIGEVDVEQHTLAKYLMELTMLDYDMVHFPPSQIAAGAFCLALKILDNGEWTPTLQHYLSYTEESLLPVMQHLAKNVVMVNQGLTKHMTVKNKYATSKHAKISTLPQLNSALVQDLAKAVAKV
Insulin-like growth factor 1 receptor, sequence (P08069 31-736 limits assumed): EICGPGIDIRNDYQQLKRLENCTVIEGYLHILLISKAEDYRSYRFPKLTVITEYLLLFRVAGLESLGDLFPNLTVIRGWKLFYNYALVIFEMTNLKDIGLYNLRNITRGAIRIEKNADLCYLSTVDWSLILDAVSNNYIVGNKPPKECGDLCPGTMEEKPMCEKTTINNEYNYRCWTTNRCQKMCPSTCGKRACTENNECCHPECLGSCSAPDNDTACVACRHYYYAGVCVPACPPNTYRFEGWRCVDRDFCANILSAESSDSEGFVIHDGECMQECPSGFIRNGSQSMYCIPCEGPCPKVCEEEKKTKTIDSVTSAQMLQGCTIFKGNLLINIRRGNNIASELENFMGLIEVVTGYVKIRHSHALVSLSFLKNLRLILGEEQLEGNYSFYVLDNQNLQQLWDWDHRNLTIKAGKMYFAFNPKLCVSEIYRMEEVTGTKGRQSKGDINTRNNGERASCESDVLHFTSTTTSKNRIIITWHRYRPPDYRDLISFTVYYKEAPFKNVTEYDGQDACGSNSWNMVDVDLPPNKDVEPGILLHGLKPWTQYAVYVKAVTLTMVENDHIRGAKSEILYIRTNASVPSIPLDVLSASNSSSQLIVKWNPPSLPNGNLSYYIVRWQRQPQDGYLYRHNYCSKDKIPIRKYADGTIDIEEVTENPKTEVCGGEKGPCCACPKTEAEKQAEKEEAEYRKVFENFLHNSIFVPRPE
Insulin-like growth factor 1 receptor, sequence (P08069 741-1367 limits assumed): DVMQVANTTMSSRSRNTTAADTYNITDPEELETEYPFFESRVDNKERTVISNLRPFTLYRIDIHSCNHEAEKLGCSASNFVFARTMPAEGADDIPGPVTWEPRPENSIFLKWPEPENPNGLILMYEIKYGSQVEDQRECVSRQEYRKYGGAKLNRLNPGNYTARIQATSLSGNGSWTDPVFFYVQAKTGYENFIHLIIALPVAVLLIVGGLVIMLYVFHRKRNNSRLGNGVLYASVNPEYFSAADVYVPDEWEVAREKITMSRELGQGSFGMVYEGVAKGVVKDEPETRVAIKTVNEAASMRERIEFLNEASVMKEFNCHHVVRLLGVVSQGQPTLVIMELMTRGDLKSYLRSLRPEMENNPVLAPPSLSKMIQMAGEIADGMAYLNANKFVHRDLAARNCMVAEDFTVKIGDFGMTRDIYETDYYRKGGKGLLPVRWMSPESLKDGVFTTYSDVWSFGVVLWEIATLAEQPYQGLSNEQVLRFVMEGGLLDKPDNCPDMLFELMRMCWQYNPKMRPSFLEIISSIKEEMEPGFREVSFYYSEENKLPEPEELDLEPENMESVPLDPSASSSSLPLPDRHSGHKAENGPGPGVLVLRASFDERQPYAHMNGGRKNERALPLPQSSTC

SMILES: CN1CCN(c2ccc(Nc3nc(N)c(C(=O)c4ccc5c(c4)OCCO5)s3)cc2)CC1
- Activity [1]: Toxic
- IC50 [2]: 22 µM
- Time [3]: 4 h
- Activity [4]: 12%
- inhibition at 2 µM [5]: 20%
- Activity [6]: 13%
- Activity [7]: 11%
- Activity [8]: 10%
- IC50 [9]: 3670 nM
- Activity [10]: Active
- inhibition [11]: Active
- Activity [12]: Active
- Activity [13]: 27%
- inhibition [14]: Active
- Time [15]: 12 h
- Activity [16]: Active
- IC50 [17]: 3040 nM
- IC50 [18]: 3850 nM
- Activity [19]: 1%
- Activity [20]: 7%
- Activity [21]: 43%
- Activity [22]: 30%
- Time [23]: 11 h
- Activity [24]: 20%
- Time [25]: 2 h
- Activity [26]: Toxic

SMILES: COc1cccc(C(=O)c2sc(Nc3ccc(N4CCN(C(C)C)CC4)cc3)nc2N)c1
- Activity [1]: Toxic
- IC50 [2]: 20 µM
- Time [3]: 4 h
- Activity [4]: 12%
- inhibition at 2 µM [5]: 20%
- Activity [6]: 13%
- Activity [7]: 11%
- Activity [8]: 10%
- IC50 [9]: 1060 nM
- Activity [10]: Active
- inhibition [11]: Active
- Activity [12]: Active
- Activity [13]: 27%
- inhibition [14]: Active
- Time [15]: 12 h
- Activity [16]: Active
- IC50 [17]: 1970 nM
- IC50 [18]: 1100 nM
- Activity [19]: 1%
- Activity [20]: 7%
- Activity [21]: 43%
- Activity [22]: 30%
- Time [23]: 11 h
- Activity [24]: 20%
- Time [25]: 2 h
- Activity [26]: Toxic

— ChEMBL document CHEMBL1955770, “Inhibition of S/G2 phase CDK4 reduces mitotic fidelity” (J Biol Chem, 2006)
